Holding throughout (type): functional
The species entered for assay [1] is Mus musculus. The assay can be described thus: Inhibitory activity against nitric oxide production in LPS-activated mouse peritoneal macrophages. The method, boiled down: (§1)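 Peritoneal exudate cells from male ddY mice, 5 × 10^5 cells/well, pre-cultured 1 h at 37 °C in RPMI 1640 with 5% FCS. Nonadherent cells washed off; adherent macrophages (>95%) given 10 µg/mL LPS plus test compound (DMSO, final 0.5%) for 20 h. Nitrite in medium measured by Griess reagent. Inhibition calculated relative to LPS-stimulated and unstimulated wells; IC50 determined graphically (N=4).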

For assay [2], the species on record is Mus musculus. Briefly: Compound (at 100 uM) was tested for inhibition against nitric oxide production in LPS-activated mouse peritoneal macrophages. An outline of the steps: as §1
For assay [3], the species on record is Mus musculus. The assay can be described thus: Compound (at 10 uM) was tested for inhibition against nitric oxide production in LPS-activated mouse peritoneal macrophages.
For assay [4], the species on record is Mus musculus. Briefly: Compound was tested for inhibitory activity against nitric oxide production in LPS-activated mouse peritoneal macrophages (*,showed cytotoxicity at 30 uM).
Assay [5] is filed under the species Mus musculus. Briefly: Compound (at 30 uM) was tested for inhibition against nitric oxide production in LPS-activated mouse peritoneal macrophages.
The species entered for assay [6] is Mus musculus. The assay can be described thus: Compound was tested for inhibitory activity against nitric oxide production in LPS-activated mouse peritoneal macrophages (*,showed cytotoxicity at 100 uM).

pIC50: −log10 of the molar value. Bounds are passed on as bounds.

Turning to `COc1ccc(/C=C/c2cc(O)cc(O)c2)cc1O`, the negative-log IC50 (pIC50) in the assay listed under Mus musculus [1] was 4.32.
`COC[C@H]1O[C@@H](Oc2cc(/C=C/c3ccc(OC)c(OC)c3)cc(OC)c2)[C@H](OC)[C@@H](OC)[C@@H]1OC` showed a pIC50 in the assay listed under Mus musculus [1] of 5.24.
On the same count and under the same terms, under `COc1ccc(/C=C/c2cc(O)cc(O[C@@H]3O[C@H](COC(=O)c4cc(O)c(O)c(O)c4)[C@@H](O)[C@H](O)[C@H]3O)c2)cc1O` stands 4.96.
`COc1ccc(/C=C/c2cc(O)cc(O[C@@H]3O[C@H](CO)[C@@H](O)[C@H](O)[C@H]3O)c2)cc1O` [RHAPONTIN]: the inhibition at 100 µM in the assay listed under Mus musculus [2] is 25%. Moreover, the pIC50 in the assay listed under Mus musculus [1] is under 4.00.
In turn, `COc1ccc(CCc2cc(O)cc(O)c2)cc1O` had a pIC50 in the assay listed under Mus musculus [1] of 4.31.
For the molecule `c1ccc(CCc2ccccc2)cc1`, the inhibition at 100 µM in the assay filed under Mus musculus [2] stood at 26%. The molecule further had a pIC50 in the assay listed under Mus musculus [1] of under 4.00.
`Oc1cc(O)cc(/C=C/c2ccc(O)c(O)c2)c1` [PICEATANNOL] had a pIC50 in the assay listed under Mus musculus [1] of 4.64.
For `Oc1ccc(CCc2cc(O)cc(O)c2)cc1` [DIHYDRORESVERATROL], the pIC50 in the assay filed under Mus musculus [1] was 4.12. Against the preceding molecule, the pIC50 is 0.52 log units lower.
Same read-out and setting: under `COc1cc(/C=C/c2cc(O)cc(O)c2)ccc1O` stands 4.20; under `Oc1cc(O)cc(CCc2ccc(O)c(O)c2)c1`, 4.49.
In the assay listed under Mus musculus [2], `OC[C@H]1O[C@@H](Oc2cc(/C=C/c3cc(O)cc(O)c3)ccc2O)[C@H](O)[C@@H](O)[C@@H]1O` showed an inhibition at 100 µM of 10%. The molecule further gave a pIC50 in the assay listed under Mus musculus [1] of under 4.00.
In the assay filed under Mus musculus [1], `COC[C@H]1O[C@@H](Oc2cc(/C=C/c3cc(OC)cc(OC)c3)ccc2OC)[C@H](OC)[C@@H](OC)[C@@H]1OC` had a pIC50 of 4.57.
As for `Cc1cc(O[C@@H]2O[C@H](CO)[C@@H](O)[C@H](O)[C@H]2O)c2c(c1)C(=O)c1cccc(O)c1C2=O` [CHRYSOPHANEIN], the inhibition at 100 µM in the assay filed under Mus musculus [2] was determined as 20%. The pIC50 in the assay filed under Mus musculus [1] was under 4.00.
For `Cc1cc(O)c2c(c1)C(=O)c1cccc(O[C@@H]3O[C@H](COC(=O)c4cc(O)c(O)c(O)c4)[C@@H](O)[C@H](O)[C@H]3O)c1C2=O`, in that order: 31% and under 4.00.
`Oc1ccc(/C=C/c2cc(O)cc(O)c2)cc1` [RESVERATROL] had a pIC50 in the assay listed under Mus musculus [1] of 4.17.
Molecule `COc1ccc(/C=C/c2cc(OC)cc(OC)c2)cc1` [TRISMETHOXYRESVERATROL] gave a pIC50 in the assay listed under Mus musculus [1] of 4.66.
`Cc1cc(O)c2c(c1)C(=O)c1cccc(O)c1C2=O` [CHRYSOPHANOL] displayed an inhibition at 100 µM in the assay filed under Mus musculus [2] of 2%. This molecule also showed a pIC50 in the assay listed under Mus musculus [1] of under 4.00.
The like results for `O=C1c2cccc(O)c2C(=O)c2c(O[C@@H]3O[C@H](CO)[C@@H](O)[C@H](O)[C@H]3O)cc(CO)cc21` were, in that order, 46% and under 4.00.
For `COc1ccc(/C=C/c2cc(O)cc(O[C@@H]3O[C@H](CO)[C@@H](O)[C@H](O)[C@H]3O)c2)cc1`, in that order: 13% and under 4.00.
In the assay filed under Mus musculus [1], `COc1cc(/C=C/c2ccc(OC)c(OC)c2)cc(OC)c1` [(E)-3,4,3',5'-TETRAMETHOXYSTILBENE] had a pIC50 of 4.55.
`C(=C\c1ccccc1)/c1ccccc1` displayed an inhibition at 100 µM in the assay filed under Mus musculus [2] of 21%. This molecule gave a pIC50 in the assay filed under Mus musculus [1] of under 4.00.
In turn, `O=C1c2cccc(O)c2C(=O)c2c(O)cc(CO)cc21` [ALOE-EMODIN] registered an inhibition at 10 µM in the assay listed under Mus musculus [3] of 38%. Besides, the pIC50 in the assay listed under Mus musculus [4] is under 5.00.
As for `O=C(O)c1cc(O)c(O)c(O)c1` [GALLIC ACID], the pIC50 in the assay filed under Mus musculus [1] is 4.20.
The same measure, in the same setting: the same measure for `O=C(/C=C/c1ccc(O)c(O)c1)OCCc1ccccc1` [CAFFEIC ACID PHENETHYL ESTER]: 4.40; for `COc1ccc(/C=C/c2cc(O)cc(O[C@@H]3O[C@H](CO)[C@@H](O)[C@H](O)[C@H]3OC(=O)c3cc(O)c(O)c(O)c3)c2)cc1O`: 4.89.
In the assay listed under Mus musculus [5], `COc1ccc(/C=C/c2cc(O)cc(O)c2)cc1` [RESVERATROL 4'-METHYL ETHER] returned an inhibition at 30 µM of 13%. In the assay filed under Mus musculus [6], this molecule gave a pIC50 of under 4.52.
For the molecule `COc1cc(O[C@@H]2O[C@H](CO)[C@@H](O)[C@H](O)[C@H]2O)c2c(O)c(C(C)=O)c(C)cc2c1`, in the assay filed under Mus musculus [1], the pIC50 was 4.16.
Regarding `COc1cc(/C=C/c2ccc(OC)c(O)c2)cc(OC)c1`, the pIC50 in the assay listed under Mus musculus [6] was 4.64.
On to `COc1cc(O)cc(/C=C/c2ccc(OC)c(OC)c2)c1`, for which, in the assay listed under Mus musculus [6], the pIC50 is 4.72.
`Cc1cc(O)c2c(c1)C(=O)c1cccc(O[C@@H]3O[C@H](CO)[C@@H](O)[C@H](O)[C@H]3O)c1C2=O` [PULMATIN]: the inhibition at 100 µM in the assay filed under Mus musculus [2] amounted to 31%. The molecule further showed a pIC50 in the assay filed under Mus musculus [1] of under 4.00.
The like results for `COc1ccc(CCc2cc(O)cc(O[C@@H]3O[C@H](CO)[C@@H](O)[C@H](O)[C@H]3O)c2)cc1O` were, in that order, 8% and under 4.00.
The like results for `COc1cc(/C=C/c2cc(O)cc(O[C@@H]3O[C@H](CO)[C@@H](O)[C@H](O)[C@H]3O)c2)ccc1O` were, in that order, 5% and under 4.00.
For `OC[C@H]1O[C@@H](Oc2cc(CCc3cc(O)cc(O)c3)ccc2O)[C@H](O)[C@@H](O)[C@@H]1O`, in that order: 6% and under 4.00.

One may read the pIC50 as the negative decadic logarithm of the IC50, by convention in mol/L. Lower therefore signals a high IC50. The term inhibition denotes the drop in the measured response relative to a control, in per cent.
